Reference: ChEMBL document CHEMBL1811872, “Tryptophan 2,3-dioxygenase (TDO) inhibitors. 3-(2-(pyridyl)ethenyl)indoles as potential anticancer immunomodulators” (J Med Chem, 2011)
Values after ≈ are worked out from the molar mass of the structure shown.

Assays:
[1] = Cytotoxicity against mouse P815B cells […] by MTT assay; type: functional; settings: read-out: LD50 (the source's name)
[2] = target: Tryptophan 2,3-dioxygenase (Mus musculus, UniProt P48776); assay: Inhibition of mouse TDO expressed in mouse P815B cells assessed as inhibition of tryptophan catabolism by measuring kynurenine production after 8 hrs by HPLC analysis; type: cell-based
Sequence of Tryptophan 2,3-dioxygenase (Mus musculus, UniProt P48776) (P48776 whole entry): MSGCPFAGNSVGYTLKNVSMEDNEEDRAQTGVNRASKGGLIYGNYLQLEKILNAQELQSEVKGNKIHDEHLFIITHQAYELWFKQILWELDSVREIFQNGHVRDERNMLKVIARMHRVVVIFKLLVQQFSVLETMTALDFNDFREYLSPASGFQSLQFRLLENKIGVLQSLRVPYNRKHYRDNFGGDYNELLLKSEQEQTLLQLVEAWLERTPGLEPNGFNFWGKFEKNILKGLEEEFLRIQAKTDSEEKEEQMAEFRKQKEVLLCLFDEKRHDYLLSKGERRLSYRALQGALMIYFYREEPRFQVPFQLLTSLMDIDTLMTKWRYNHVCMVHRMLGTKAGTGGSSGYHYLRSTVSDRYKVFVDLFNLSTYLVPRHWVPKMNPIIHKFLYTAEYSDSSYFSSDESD

[3] = Solubility of the compound in phosphate buffered saline at pH 7.4; type: physicochemical
How it was run: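 Solubility was measured experimentally in phosphate buffer (PBS), pH 7.4, at room temperature.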

[4] = Chemical stability of the compound in phosphate buffered saline assessed as compound remaining at pH 7.4 after 1.5 hrs; type: physicochemical; settings: read-out: Stability
How it was run: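 Compound was incubated in phosphate-buffered saline, pH 7.4, for 1.5 h; read-out was the percentage of compound recovered.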

[5] = Plasma concentration in DBA/2 mouse at 160 mg/kg/day, po administered for 7 days with water; type: ADME, organism-based; set-up: route oral
How it was run: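 DBA/2 mice received the compound dissolved in drinking water (1 mg/mL) ad libitum. Mean water intake was 4.0 mL/mouse/day, giving about 160 mg/kg/day. Plasma levels of compound, L-Trp and kynurenine were measured at days 0, 1, 2 and 7.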

[6] = target: Tryptophan 2,3-dioxygenase (Homo sapiens, UniProt P48775); assay: Competitive inhibition of human recombinant TDO expressed in Escherichia coli BL21 using L-tryptophan as substrate by measuring conversion of N-formylkynurenine into kynurenine after 30 mins by Michaelis-Menten steady state analysis
Sequence of Tryptophan 2,3-dioxygenase (Homo sapiens, UniProt P48775) (P48775 whole entry): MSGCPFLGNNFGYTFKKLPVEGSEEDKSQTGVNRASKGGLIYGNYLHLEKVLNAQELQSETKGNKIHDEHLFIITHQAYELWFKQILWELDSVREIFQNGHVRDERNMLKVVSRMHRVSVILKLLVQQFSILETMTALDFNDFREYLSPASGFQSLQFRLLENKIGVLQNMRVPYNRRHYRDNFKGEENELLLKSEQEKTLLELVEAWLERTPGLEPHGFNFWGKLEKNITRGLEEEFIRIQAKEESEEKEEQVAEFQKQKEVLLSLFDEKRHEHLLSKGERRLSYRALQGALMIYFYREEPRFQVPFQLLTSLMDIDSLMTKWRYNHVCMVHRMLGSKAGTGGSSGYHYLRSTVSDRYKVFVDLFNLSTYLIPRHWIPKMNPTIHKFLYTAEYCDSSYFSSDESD

Compound | CC50 [1] | IC50 [2] | other results
O=C(O)c1ccc2[nH]cc(/C=C/c3cccnc3)c2c1 | > 200 µM | > 200 µM | 
Fc1ccc2c(/C=C/c3cccnc3)c[nH]c2c1 | > 80 µM | 1 µM | solubility [3]: 92 µM (≈ 21.9 µg/mL); remaining at 1.5 h [4]: 67.6%; concentration at 168 h [5]: 100 nM
N#Cc1cccc2[nH]cc(/C=C/c3cccnc3)c12 | > 200 µM | > 200 µM | 
Fc1ccc(-c2n[nH]cc2/C=C/c2cccnc2)cc1 | > 80 µM | > 200 µM | 
Fc1ccc2c(/C=C/c3cccc(Br)c3)c[nH]c2c1 | > 200 µM | > 200 µM | 
c1ccc2c(Cc3nnn[nH]3)c[nH]c2c1 | > 80 µM | > 80 µM | 
COC(=O)c1ccc2[nH]cc(/C=C/c3cccnc3)c2c1 | > 200 µM | > 200 µM | 
C(=C\c1c[nH]c2c1ccc1ccccc12)/c1cccnc1 | > 80 µM | > 200 µM | 
O=C(O)/C=C/c1c[nH]c2ccccc12 | > 400 µM | 18 µM | 
N#CCCc1c[nH]c2ccccc12 | > 80 µM | > 80 µM | 
O=C(O)/C=C/c1c[nH]c2cc(F)ccc12 | > 400 µM | 3 µM | solubility [3]: > 300 µM; remaining at 1.5 h [4]: 92.9%; Ki [6]: 32.4 µM; concentration at 168 h [5]: 1400 nM
C/C=C/c1c[nH]c2ccccc12 | > 80 µM | > 80 µM | 
COC(=O)c1ccc2c(/C=C/c3cccnc3)c[nH]c2c1 | > 200 µM | > 200 µM | 
N#Cc1c[nH]c2ccccc12 | > 80 µM | > 80 µM | 
N#Cc1cccc(/C=C/c2c[nH]c3cc(F)ccc23)c1 | 20 µM | 1 µM | 
N#CCc1c[nH]c2ccccc12 | > 80 µM | > 80 µM | 
COC(=O)c1cccc2[nH]cc(/C=C/c3cccnc3)c12 | > 200 µM | > 200 µM | 
N#C/C(=C\c1c[nH]c2cc(F)ccc12)C(=O)O | > 80 µM | > 80 µM | 
c1ccc2c(CCc3nnn[nH]3)c[nH]c2c1 | > 80 µM | > 80 µM | 
Fc1ccc2c(/C=C/c3cccc(Cl)c3)c[nH]c2c1 | > 200 µM | > 200 µM | 
Clc1cccc2c(/C=C/c3cccnc3)c[nH]c12 | > 200 µM | > 200 µM | 
Fc1cccc2c(/C=C/c3cccnc3)c[nH]c12 | > 400 µM | 50 µM | 
OC/C=C/c1c[nH]c2cc(F)ccc12 | 100 µM | 80 µM | 
C(=C\c1c(-c2ccccc2)[nH]c2ccccc12)/c1cccnc1 | > 200 µM | > 200 µM | 
CCOC(=O)/C(C#N)=C/c1c[nH]c2cc(F)ccc12 | > 80 µM | > 80 µM | 

Compound | CC50 [1] | IC50 [2] | other results
Cc1ccc2[nH]cc(/C=C/c3cccnc3)c2c1 | > 200 µM | > 200 µM | 
Brc1ccc2[nH]cc(/C=C/c3cccnc3)c2c1 | 20 µM | 40 µM | 
C(=C\c1c[nH]c2ccccc12)/c1nnn[nH]1 | > 80 µM | 10 µM | 
C(=C\c1c[nH]c2ccccc12)/c1ccccn1 | > 100 µM | 20 µM | 
N#C/C=C\c1c[nH]c2ccccc12 | > 80 µM | > 80 µM | 
O=[N+]([O-])c1cccc2[nH]cc(/C=C/c3cccnc3)c12 | > 200 µM | > 200 µM | 
N#C/C(=C\c1c[nH]c2cc(F)ccc12)c1ccccc1 | > 80 µM | > 80 µM | 
O=[N+]([O-])c1cccc(/C=C/c2c[nH]c3cc(F)ccc23)c1 | 40 µM | 3 µM | 
C(=C\c1c[nH]c2ccccc12)/c1cccnc1 | > 80 µM | 1 µM | 
Fc1ccc2[nH]cc(/C=C/c3cccnc3)c2c1 | > 80 µM | 5 µM | 
Fc1ccc2c(/C=C/c3ccccn3)c[nH]c2c1 | 100 µM | 3 µM | 
C(=C\c1c[nH]c2ncccc12)/c1cccnc1 | > 80 µM | 18 µM | 
Oc1ccc2c(/C=C/c3cccnc3)c[nH]c2c1 | > 200 µM | > 200 µM | 
COc1ccc2[nH]cc(/C=C/c3cccnc3)c2c1 | > 80 µM | 40 µM | 
C(=C\c1c[nH]c2ccccc12)/c1ccncc1 | > 100 µM | 20 µM | 
Fc1ccc2c(/C=C/c3ccc4ccccc4c3)c[nH]c2c1 | > 200 µM | > 200 µM | 
Fc1ccc2c(/C=C/c3ccccc3)c[nH]c2c1 | 40 µM | 40 µM | 
Clc1ccc2c(/C=C/c3cccnc3)c[nH]c2c1 | > 40 µM | 20 µM | 
C(=C\c1c[nH]c2ccncc12)/c1cccnc1 | > 80 µM | > 200 µM | 
COc1cccc2c(/C=C/c3cccnc3)c[nH]c12 | > 200 µM | > 200 µM | 
COC(=O)/C=C/c1c[nH]c2cc(F)ccc12 | 40 µM | 2 µM | 
Cc1cccc2c(/C=C/c3cccnc3)c[nH]c12 | > 200 µM | > 200 µM | 
COc1ccc2c(/C=C/c3cccnc3)c[nH]c2c1 | > 200 µM | > 200 µM | 
Cc1ccc2c(/C=C/c3cccnc3)c[nH]c2c1 | > 200 µM | > 200 µM | 
N#C/C=C/c1c[nH]c2cc(F)ccc12 | > 80 µM | 3 µM | 

Compound | CC50 [1] | IC50 [2] | other results
Fc1cccc(/C=C/c2c[nH]c3cc(F)ccc23)c1 | 40 µM | 10 µM | 
Fc1cccc2[nH]cc(/C=C/c3cccnc3)c12 | > 80 µM | 10 µM | 
Brc1cccc2[nH]cc(/C=C/c3cccnc3)c12 | > 200 µM | > 200 µM | 
C(=C\c1ccc2ccccc2c1)/c1cccnc1 | > 80 µM | > 200 µM | 
N#CSCCc1c[nH]c2ccccc12 | > 80 µM | 44 µM | 
N#C/C=C/c1c[nH]c2ccccc12 | > 80 µM | 13 µM | 
COc1cccc(/C=C/c2c[nH]c3cc(F)ccc23)c1 | 40 µM | 10 µM | 
N#Cc1ccc2[nH]cc(/C=C/c3cccnc3)c2c1 | > 200 µM | > 200 µM | 
O=C(O)C(=Cc1c[nH]c2cc(F)ccc12)C(=O)O | > 80 µM | > 80 µM | 
Cc1[nH]c2ccccc2c1/C=C/c1cccnc1 | > 200 µM | > 200 µM | 
c1ccc2c(-c3nnn[nH]3)c[nH]c2c1 | > 80 µM | > 80 µM | 
O=[N+]([O-])c1ccc2[nH]cc(/C=C/c3cccnc3)c2c1 | > 200 µM | > 200 µM | 
Brc1cccc2c(/C=C/c3cccnc3)c[nH]c12 | 20 µM | > 20 µM | 
Clc1ccc2[nH]cc(/C=C/c3cccnc3)c2c1 | > 80 µM | 20 µM | 
Cn1cc(/C=C/c2cccnc2)c2ccc(F)cc21 | > 200 µM | > 200 µM | 
Clc1cccc2[nH]cc(/C=C/c3cccnc3)c12 | 40 µM | > 40 µM | 
C(=C\c1n[nH]c2ccccc12)/c1cccnc1 | > 80 µM | > 200 µM | 
C(=C\c1c[nH]cn1)/c1cccnc1 | > 80 µM | > 200 µM | 
C(=C\c1ccc2[nH]ccc2c1)/c1cccnc1 | > 80 µM | > 200 µM | 
C(#Cc1c[nH]c2ccccc12)c1cccnc1 | 200 µM | 6 µM | 
c1cncc(CCc2c[nH]c3ccccc23)c1 | > 80 µM | 80 µM | 
Fc1ccc2c(/C=C/c3ccncc3)c[nH]c2c1 | 200 µM | 3 µM | 
Brc1ccc2c(/C=C/c3cccnc3)c[nH]c2c1 | > 200 µM | > 200 µM | 
c1cncc(CCCc2c[nH]c3ccccc23)c1 | > 200 µM | > 200 µM | 
